Results published in ChEMBL document CHEMBL2311473, “Characterization of antimicrobial, cytotoxic, and antiendotoxin properties of short peptides with different hydrophobic amino acids at "a" and "d" positions of a heptad repeat sequence” (J Med Chem, 2013).
Values after ≈ are worked out from the molar mass of the structure shown. Active and inactive are the calls of the source. The calls are words filed in the database; no cut-off is given here.

Key:
Lipopolysaccharide (LPS) [1] = experiment: Binding affinity to LPS assessed as inhibition of LPS-induced LAL enzyme activation at 18 uM after 30 mins by spectrophotometric analysis
Outline: (§1)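 Chromogenic limulus amoebocyte lysate endotoxin kit. Peptide binding to LPS estimated from inhibition of LPS-induced LAL enzyme activation, i.e. reduced substrate colour, and reported as percentage LPS binding.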

Lipopolysaccharide (LPS) [2] = experiment: Binding affinity to LPS assessed as inhibition of LPS-induced LAL enzyme activation at 9 uM after 30 mins by spectrophotometric analysis; outline: as §1
Lipopolysaccharide (LPS) [3] = experiment: Binding affinity to LPS assessed as inhibition of LPS-induced LAL enzyme activation at 4.5 uM after 30 mins by spectrophotometric analysis; outline: as §1
Lipopolysaccharide (LPS) [4] = experiment: Binding affinity to FITC-tagged LPS assessed as induction of disintegration up to 40 uM by […]; details: in the assay text read “fluorescence dequenching” for “circular dichroism”
Outline: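 FITC-LPS (0.5 μg/mL) titrated with increasing peptide concentrations. Disaggregation read as dequenching, i.e. rise in FITC fluorescence, monitored after each addition until emission reached equilibrium.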

Lipopolysaccharide (LPS) [5] = experiment: Binding affinity to LPS assessed as increase in helical structure at 36 uM by circular dichroism analysis
Outline: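 CD spectra of peptides (36 μM) recorded alone and with LPS at 3.8 and 6.25 μM.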

RAW264.7 [6] = experiment: Antiinflammatory activity in mouse RAW264.7 cells assessed as inhibition of LPS-induced IL6 secretion at 1.5 to 4.5 uM after 12 hrs by ELISA; assay type: functional, cell-based
Outline: (§2)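 RAW 264.7 cells treated with LPS alone or LPS plus peptide. TNF-α and IL-6 measured by ELISA in culture supernatant and expressed as percentage inhibition of LPS-induced secretion. Mean of three independent experiments, SD shown.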

RAW264.7 [7] = experiment: Antiinflammatory activity in mouse RAW264.7 cells assessed as downregulation of LPS-induced iNOS2 expression at 4.5 uM after 24 hrs by Western blotting analysis; assay type: functional, cell-based
Outline: (§3)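 RAW 264.7 cells (~2 × 10^5) stimulated with LPS 1 μg/mL plus peptide 4.5 μM for 24 h. Cells washed in ice-cold PBS and lysed in Laemmli buffer. SDS-PAGE (8% gel iNOS-2, 12% TNF-α), nitrocellulose transfer, alkaline phosphatase secondary with NBT/BCIP. Band densities normalized to β-actin. LPS-only and untreated cells served as controls.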

RAW264.7 [8] = experiment: Antiinflammatory activity in mouse RAW264.7 cells assessed as downregulation of LPS-induced TNFalpha expression at 4.5 uM after 24 hrs by Western blotting analysis; assay type: functional, cell-based; outline: as §3
RAW264.7 [9] = experiment: Antiinflammatory activity in mouse RAW264.7 cells assessed as inhibition of LPS-induced NO production at 6 uM by Griess method; assay type: functional; parameters: scale not given: the % may be the effect or the level left
Outline: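 RAW 264.7 cells plated at 5 × 10^5/well and exposed to LPS (E. coli 0111:B4, 1 μg/mL) together with peptide at varying doses. Cells with and without LPS served as maximum and basal NO controls. Nitrite in the supernatant measured by Griess reagent at 548 nm against a sodium nitrite standard curve, and percent inhibition of NO calculated.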

[10] = Binding affinity to PE/PG lipid vesicles assessed as decrease in decrease in acrylamide-induced tryptophan fluorescence quenching at 1 uM; assay type: physicochemical
Outline: (§4)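 Acrylamide quencher added in aliquots from 3.0 M stock to peptide with PC/Chol (8:1) or PE/PG (7:3) SUVs, peptide/lipid 1:100. Trp excited at 295 nm. Values corrected for dilution and vesicle-blank scatter, then fitted to Stern–Volmer F0/F = 1 + KSV[Q].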

[11] = Binding affinity to PC/Chol lipid vesicles assessed as decrease in acrylamide-induced tryptophan fluorescence quenching at 1 uM; assay type: physicochemical; outline: as §4
[12] = Binding affinity to PC/Chol lipid vesicles assessed as induction of large blue shift at 1 uM by fluorescence assay; assay type: physicochemical
[13] = Binding affinity to PE/PG lipid vesicles assessed as induction of large blue shift at 1 uM by fluorescence assay; assay type: physicochemical
[14] = Induction of dissipation of diffusion potential in PC/Chol lipid vesicles by fluorescence assay; assay type: physicochemical
Outline: (§5)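 SUVs of PC/Chol (8:1 w/w) or PE/PG (7:3 w/w) treated with peptide. Dissipation of diffusion potential taken as percentage fluorescence recovery ~5 min after peptide addition, with valinomycin used for reference levels. Plotted against peptide/lipid molar ratio.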

[15] = Induction of dissipation of diffusion potential in PE/PG lipid vesicles by fluorescence assay; assay type: physicochemical; outline: as §5
Staphylococcus aureus [16] = experiment: Bactericidal activity against Staphylococcus aureus ATCC 9144 assessed as induction of membrane depolarization at up to 7 uM by DiSC3(5) staining-based fluorescence assay; assay type: functional, organism-based
Outline: (§6)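 Membrane potential dye diS-C3-5 preincubated 1 h with hRBC or S. aureus suspensions; I0 is steady-state fluorescence after this incubation. Peptide then added at varying concentrations. Depolarization expressed as percentage fluorescence recovery (Ft) versus peptide concentration.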

[17] = Cytotoxicity against human RBC assessed as induction of membrane depolarization at up to 16 uM by DiSC3(5) staining-based fluorescence assay; assay type: cell-based; details: erythrocyte; outline: as §6
Escherichia coli [18] = experiment: Bactericidal activity against Escherichia coli ATCC 10536 assessed as induction of membrane damage at 5 uM after 30 mins by propidium iodide staining-based flow cytometric analysis; assay type: functional, organism-based
Outline: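 Mid-log E. coli incubated with peptide (~5.0 μM) 30 min at 37 °C with shaking. Cells washed twice in PBS, stained with propidium iodide 30 min at 4 °C, washed and resuspended. 10000 events per sample by flow cytometry, compared with peptide-free control.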

[19] = Cytotoxicity against human RBC assessed as induction of membrane damage at 25 uM after 5 mins by annexin V-FITC staining-based FACS flow cytometric analysis; assay type: cell-based; details: erythrocyte
Outline: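 hRBCs (~3.0 × 10^7 cells/mL) treated with peptide (~25.0 μM) for 5 min at room temperature. Stained with FITC-annexin V and analysed by flow cytometry, 10000 events, compared with untreated control.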

Escherichia coli [20] = experiment: Drug uptake in Escherichia coli ATCC 10536 assessed as membrane localization at 3 uM after 30 mins by confocal microscopic analysis; assay type: ADME, organism-based; details: in vivo, 0.5 h
Outline: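 E. coli (~10^6 CFU/mL) in LB incubated with fluorescent-labeled peptide (~3.0 μM) for half an hour. Cells centrifuged, washed and imaged by confocal microscopy (DIC and fluorescence).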

Aspergillus fumigatus = experiment: Antifungal activity against Aspergillus fumigatus after 72 hrs by NCCLS microbroth dilution method; assay type: functional
Outline: (§7)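 Microbroth dilution in MOPS-buffered RPMI 1640 following NCCLS guidelines. Inoculum 1−5 × 10^3 cells/mL, peptide range 50−0.36 (mass/mL). Plates held in a moist chamber at 35 °C and A492 read after 48 h (Candida spp.), 72 h (A. fumigatus, S. schenckii, C. neoformans) or 96 h (T. mentagrophytes). MIC taken as 90% growth inhibition versus growth control.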

[21] = system: Trichophyton mentagrophytes; experiment: Antifungal activity against Trichophyton mentagrophytes after 96 hrs by NCCLS microbroth dilution method; assay type: functional; outline: as §7
Sporothrix schenckii = experiment: Antifungal activity against Sporothrix schenckii after 72 hrs by NCCLS microbroth dilution method; assay type: functional; outline: as §7
Candida parapsilosis = experiment: Antifungal activity against Candida parapsilosis ATCC 22019 after 48 hrs by NCCLS microbroth dilution method; assay type: functional; details: Lodderomyces parapsilosis, ATCC 22019, 48 h; outline: as §7
Cryptococcus neoformans = experiment: Antifungal activity against Cryptococcus neoformans after 72 hrs by NCCLS microbroth dilution method; assay type: functional; outline: as §7
Candida albicans = experiment: Antifungal activity against Candida albicans after 48 hrs by NCCLS microbroth dilution method; assay type: functional; outline: as §7
Klebsiella pneumoniae = experiment: Antibacterial activity against Klebsiella pneumoniae ATCC 27736 after 18 hrs by broth dilution method; assay type: functional; details: ATCC 27736, 18 h
Outline: (§8)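 Bacteria grown aerobically at 37 °C in Mueller-Hinton broth to mid-log phase (OD600), diluted to ~10^6 cfu/mL, then mixed 1:1 with 2-fold serial peptide dilutions in water. Incubation ~18 h at 37 °C before MIC read-out (μM).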

Pseudomonas aeruginosa = experiment: Antibacterial activity against Pseudomonas aeruginosa ATCC BAA-427 after 18 hrs by broth dilution method; assay type: functional; details: ATCC BAA-427, 18 h; outline: as §8
Staphylococcus aureus [22] = experiment: Antibacterial activity against methicillin-resistant Staphylococcus aureus after 18 hrs by broth dilution method; assay type: functional; outline: as §8
Escherichia coli [23] = experiment: Antibacterial activity against Escherichia coli ATCC 10536 after 18 hrs by broth dilution method; assay type: functional; details: ATCC 10536, 18 h; outline: as §8
Bacillus subtilis = experiment: Antibacterial activity against Bacillus subtilis ATCC 6633 after 18 hrs by broth dilution method; assay type: functional; details: ATCC 6633, 18 h; outline: as §8
[24] = system: Staphylococcus epidermidis; experiment: Antibacterial activity against Staphylococcus epidermidis NRRL B-4268 after 18 hrs by broth dilution method; assay type: functional; details: NRRL B-4268, 18 h; outline: as §8
Staphylococcus aureus [25] = experiment: Antibacterial activity against Staphylococcus aureus ATCC 9144 after 18 hrs by broth dilution method; assay type: functional; details: ATCC 9144, 18 h; outline: as §8
NIH3T3 = experiment: Cytotoxicity against mouse 3T3 cells assessed as cell viability up to 25 uM by MTT assay; assay type: cell-based
Outline: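 Murine 3T3 fibroblasts, grown in DMEM/IMDM with 10% FCS at 37 °C, 5% CO2, seeded at 10000 cells/well. Viability after peptide exposure measured by MTT (mitochondrial dehydrogenase) across a dose range.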

[26] = Cytotoxicity against human RBC assessed as hemolysis at 60 uM; assay type: cell-based, Erythrocyte; details: red blood cells (RBC), read-out: Activity
Outline: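 hRBCs in PBS exposed to peptide. Hemoglobin release read as supernatant absorbance at 540 nm. Hemolysis % = (Asample − Ablank)/(Atriton − Ablank) × 100, with PBS blank and 0.2% Triton X-100 (final) as 100% reference.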

RAW264.7 [27] = experiment: Antiinflammatory activity in mouse RAW264.7 cells assessed as inhibition of LPS-induced TNFalpha secretion at 1.5 to 4.5 uM after 12 hrs by ELISA; assay type: functional, cell-based; outline: as §2
[28] = Drug uptake in human RBC assessed as membrane localization at 9 uM after 10 to 30 mins by confocal microscopic analysis; assay type: ADME; details: erythrocyte
Outline: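 Fresh hRBCs (3% in PBS) incubated with NBD-labeled peptide (~9.0 μM) for 10–30 min at 37 °C. Washed, fixed in 2% paraformaldehyde 10 min, and imaged by confocal microscopy at constant photomultiplier setting.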

`C[C@H](N)C(=O)O` [ALANINE] gave an inhibition (Lipopolysaccharide (LPS) [1]) of 10%, an inhibition (Lipopolysaccharide (LPS) [2]) of 7% and an inhibition (Lipopolysaccharide (LPS) [3]) of 3%. For the same compound, the Activity (Lipopolysaccharide (LPS) [4]) was “Active”, the Activity (Lipopolysaccharide (LPS) [5]) was “Active” and the inhibition (RAW264.7 [6]) was “Active”. The Activity (RAW264.7 [7]) was “Active”, the Activity (RAW264.7 [8]) was “Active” and the Activity (RAW264.7 [9]) was 13%. For the same compound, the Activity [10] was “Active”, the Activity [11] was “Not Active” and the Activity [12] was “Not Active”. For the same compound, the Activity [13] was “Active”, the Activity [14] was “Active” and the Activity [15] was “Active”. The Activity (Staphylococcus aureus [16]) was “Active”, the Activity [17] was “Non-toxic” and the Activity (Escherichia coli [18]) was “Active”. The Activity [19] was “Non-toxic”, the Drug uptake (Escherichia coli [20]) was “Active” and the MIC (Aspergillus fumigatus) was > 25 µM. For the same compound, the MIC [21] was > 25 µM, the MIC (Sporothrix schenckii) was 25 µM (≈ 2.23 µg/mL) and the MIC (Candida parapsilosis) was 25 µM (≈ 2.23 µg/mL). For the same compound, the MIC (Cryptococcus neoformans) was > 25 µM, the MIC (Candida albicans) was > 25 µM and the MIC (Klebsiella pneumoniae) was 25 µM (≈ 2.23 µg/mL). The MIC (Pseudomonas aeruginosa) was 6.25 µM (≈ 0.557 µg/mL), the MIC (Staphylococcus aureus [22]) was > 25 µM and the MIC (Escherichia coli [23]) was 4.5 µM (≈ 0.401 µg/mL). The MIC (Bacillus subtilis) was 20 µM (≈ 1.78 µg/mL), the MIC [24] was 8 µM (≈ 0.713 µg/mL) and the MIC (Staphylococcus aureus [25]) was 6.25 µM (≈ 0.557 µg/mL). The Activity (NIH3T3) was “Toxic”, the hemolysis at 60 µM [26] was 1% and the inhibition (RAW264.7 [27]) was “Active”. For the same compound, the Drug uptake [28] was “Not Active”.
